Data taken from ChEMBL document CHEMBL2163331, “Multidrug resistance reversal and apoptosis induction in human colon cancer cells by some flavonoids present in citrus plants” (J Nat Prod, 2012).
Calls of active or inactive are those of the source. The calls are words filed in the database; no cut-off is given here.

Tests used:
[1] = Induction of apoptosis in human […] cells assessed as necrotic cells at 100 uM after 48 hrs by annexin-V and propidium iodide staining based flow cytometry (reference value: 9.57 +/- 2.83%); assay type: functional
[2] = Induction of apoptosis in human […] cells assessed as apoptotic cells at 100 uM after 48 hrs by annexin-V and propidium iodide staining based flow cytometry (reference value: 6.16 +/- 1.67%); assay type: functional
[3] = system: LoVo; assay: Induction of apoptosis in human drug-sensitive LoVo cells assessed as necrotic cells at 100 uM after 48 hrs by annexin-V and propidium iodide staining based flow cytometry (reference value: 10.44 +/- 3.23%); assay type: functional
[4] = system: LoVo; assay: Induction of apoptosis in human drug-sensitive LoVo cells assessed as apoptotic cells at 100 uM after 48 hrs by annexin-V and propidium iodide staining based flow cytometry (reference value: 6.68 +/- 1.77%); assay type: functional
[5] = system: LoVo/DX; assay: Cytotoxicity against human drug-resistant LoVo/DX cells after 72 hrs by SRB assay; assay type: functional, cell-based
How it was run: (§1)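 Cells seeded at 30 000/well, attached 60 min at 37 °C, then compound added in an equal volume of medium and incubated 72 h. Read by sulforhodamine B at A492. Survival = A492 treated / A492 medium-only control × 100%. DMSO was at most 0.3% in samples. Triplicate experiments, means ± SD, Student's t test.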

[6] = system: LoVo; assay: Cytotoxicity against human drug-sensitive LoVo cells after 72 hrs by SRB assay; assay type: functional, cell-based; how it was run: as §1
[7] = target: T1, ATP-dependent translocase ABCB1 (Homo sapiens, UniProt P08183); assay: Inhibition of p-glycoprotein in human LoVo/DX cells assessed accumulation of rhodamine 123 at 5 to 100 uM after 60 mins by fluorescence assay; conditions: 1 h
T1 sequence (P08183 whole entry): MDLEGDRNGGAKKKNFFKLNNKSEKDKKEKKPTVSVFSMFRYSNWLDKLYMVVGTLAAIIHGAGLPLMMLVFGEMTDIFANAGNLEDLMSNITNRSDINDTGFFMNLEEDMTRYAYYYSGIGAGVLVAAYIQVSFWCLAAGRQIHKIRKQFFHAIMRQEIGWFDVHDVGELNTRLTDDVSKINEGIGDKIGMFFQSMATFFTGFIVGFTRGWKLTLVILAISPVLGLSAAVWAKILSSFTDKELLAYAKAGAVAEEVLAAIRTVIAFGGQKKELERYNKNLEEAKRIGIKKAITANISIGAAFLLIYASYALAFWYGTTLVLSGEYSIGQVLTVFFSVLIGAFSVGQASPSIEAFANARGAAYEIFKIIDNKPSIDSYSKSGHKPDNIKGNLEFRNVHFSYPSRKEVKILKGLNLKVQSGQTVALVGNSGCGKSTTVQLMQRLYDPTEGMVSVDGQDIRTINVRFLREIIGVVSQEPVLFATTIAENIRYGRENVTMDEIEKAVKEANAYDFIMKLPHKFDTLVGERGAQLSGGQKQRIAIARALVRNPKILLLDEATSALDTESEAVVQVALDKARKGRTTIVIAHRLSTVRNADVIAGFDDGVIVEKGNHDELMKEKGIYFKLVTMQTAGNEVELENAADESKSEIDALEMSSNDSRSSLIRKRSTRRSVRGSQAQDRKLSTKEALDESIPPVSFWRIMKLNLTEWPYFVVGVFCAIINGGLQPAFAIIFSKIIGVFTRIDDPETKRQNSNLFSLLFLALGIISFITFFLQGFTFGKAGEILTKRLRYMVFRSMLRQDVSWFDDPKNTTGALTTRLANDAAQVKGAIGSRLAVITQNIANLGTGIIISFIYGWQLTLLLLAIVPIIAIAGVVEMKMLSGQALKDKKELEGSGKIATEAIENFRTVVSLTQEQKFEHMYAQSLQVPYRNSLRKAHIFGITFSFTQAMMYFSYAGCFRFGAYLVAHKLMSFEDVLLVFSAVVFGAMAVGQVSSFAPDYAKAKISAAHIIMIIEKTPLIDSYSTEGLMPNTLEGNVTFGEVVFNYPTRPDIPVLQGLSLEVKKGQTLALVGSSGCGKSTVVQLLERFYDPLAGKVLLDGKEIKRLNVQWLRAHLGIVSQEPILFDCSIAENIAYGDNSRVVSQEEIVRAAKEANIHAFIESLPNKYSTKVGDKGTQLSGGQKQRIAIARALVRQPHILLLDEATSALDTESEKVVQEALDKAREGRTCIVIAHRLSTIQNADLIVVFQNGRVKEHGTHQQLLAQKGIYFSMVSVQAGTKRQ

[8] = Induction of apoptosis in human […] cells assessed as activation of caspase-3 at 15 uM after 48 hrs relative to control; assay type: functional
How it was run: (§2)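 LoVo (sensitive) or LoVo/Dx (doxorubicin-selected; kept in 100 ng/mL doxorubicin) cells, 800 000/well, attached 24 h, then exposed to compound in fresh medium for 48 h. Cells scraped and pelleted. Caspase-3 activity read colorimetrically at A405 as pNA released from DEVD-pNA (commercial kit). Reported as ratio of treated to medium-only control. Triplicate, means ± SD, Student's t test.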

[9] = Induction of apoptosis in human […] cells assessed as necrotic cells at 15 uM after 48 hrs by annexin-V and propidium iodide staining based flow cytometry (reference value: 9.57 +/- 2.83%); assay type: functional
[10] = Induction of apoptosis in human […] cells assessed as apoptotic cells at 15 uM after 48 hrs by annexin-V and propidium iodide staining based flow cytometry (reference value: 6.16 +/- 1.67%); assay type: functional
[11] = system: LoVo; assay: Induction of apoptosis in human drug-sensitive LoVo cells assessed as necrotic cells at 15 uM after 48 hrs by annexin-V and propidium iodide staining based flow cytometry (reference value: 10.44 +/- 3.23%); assay type: functional
[12] = system: LoVo; assay: Induction of apoptosis in human drug-sensitive LoVo cells assessed as apoptotic cells at 15 uM after 48 hrs by annexin-V and propidium iodide staining based flow cytometry (reference value: 6.68 +/- 1.77%); assay type: functional
[13] = system: LoVo; assay: Induction of apoptosis in human drug-sensitive LoVo cells assessed as activation of caspase-3 at 15 uM after 48 hrs relative to control; assay type: functional; how it was run: as §2
[14] = Induction of apoptosis in human […] cells assessed as activation of caspase-3 at 100 uM after 48 hrs relative to control; assay type: functional
How it was run: (§3)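 Cells seeded at 800 000/well and allowed to attach 24 h. Compound added in fresh medium, then 48 h incubation. Cells scraped and centrifuged, and caspase-3 activity measured colorimetrically by pNA release from DEVD-pNA (A405) with a kit. Result expressed as a ratio to a medium-only control. Triplicate, means ± SD.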

[15] = Induction of apoptosis in human […] cells assessed as activation of caspase-3 at 75 uM after 48 hrs relative to control; assay type: functional; how it was run: as §3
[16] = Induction of apoptosis in human […] cells assessed as activation of caspase-3 at 25 uM after 48 hrs relative to control; assay type: functional; how it was run: as §3
[17] = system: LoVo; assay: Induction of apoptosis in human drug-sensitive LoVo cells assessed as activation of caspase-3 at 100 uM after 48 hrs relative to control; assay type: functional; how it was run: as §3
[18] = system: LoVo; assay: Induction of apoptosis in human drug-sensitive LoVo cells assessed as activation of caspase-3 at 75 uM after 48 hrs relative to control; assay type: functional; how it was run: as §3
[19] = Induction of apoptosis in human […] cells assessed as necrotic cells at 75 uM after 48 hrs by annexin-V and propidium iodide staining based flow cytometry (reference value: 9.57 +/- 2.83%); assay type: functional
[20] = Induction of apoptosis in human […] cells assessed as necrotic cells at 25 uM after 48 hrs by annexin-V and propidium iodide staining based flow cytometry (reference value: 9.57 +/- 2.83%); assay type: functional
[21] = Induction of apoptosis in human […] cells assessed as apoptotic cells at 75 uM after 48 hrs by annexin-V and propidium iodide staining based flow cytometry (reference value: 6.16 +/- 1.67%); assay type: functional
[22] = Induction of apoptosis in human […] cells assessed as apoptotic cells at 25 uM after 48 hrs by annexin-V and propidium iodide staining based flow cytometry (reference value: 6.16 +/- 1.67%); assay type: functional
[23] = system: LoVo; assay: Induction of apoptosis in human drug-sensitive LoVo cells assessed as necrotic cells at 75 uM after 48 hrs by annexin-V and propidium iodide staining based flow cytometry (reference value: 10.44 +/- 3.23%); assay type: functional
[24] = system: LoVo; assay: Induction of apoptosis in human drug-sensitive LoVo cells assessed as necrotic cells at 25 uM after 48 hrs by annexin-V and propidium iodide staining based flow cytometry (reference value: 10.44 +/- 3.23%); assay type: functional
[25] = system: LoVo; assay: Induction of apoptosis in human drug-sensitive LoVo cells assessed as apoptotic cells at 75 uM after 48 hrs by annexin-V and propidium iodide staining based flow cytometry (reference value: 6.68 +/- 1.77%); assay type: functional
[26] = system: LoVo; assay: Induction of apoptosis in human drug-sensitive LoVo cells assessed as apoptotic cells at 25 uM after 48 hrs by annexin-V and propidium iodide staining based flow cytometry (reference value: 6.68 +/- 1.77%); assay type: functional
[27] = target: T1, ATP-dependent translocase ABCB1; assay: Inhibition of p-glycoprotein in human LoVo/DX cells assessed as potentiation of doxorubicin-induced cytotoxicity at 5 uM after 72 hrs by SRB assay; assay type: cell-based
How it was run: (§4)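 Doxorubicin cytotoxicity measured with and without 5 μM modulator by SRB over 72 h. Cells seeded at 30 000/well and attached 60 min at 37 °C before treatment. Survival taken as A492 treated / A492 control × 100%. Three experiments, means ± SD, Student's t test (p < 0.05).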

[28] = system: LoVo; assay: Potentiation of doxorubicin-induced cytotoxicity in human LoVo cells at 5 uM after 72 hrs by SRB assay; assay type: functional, cell-based; how it was run: as §4
[29] = system: LoVo; assay: Induction of apoptosis in human drug-sensitive LoVo cells assessed as activation of caspase-3 at 25 uM after 48 hrs relative to control; assay type: functional; how it was run: as §3
[30] = target: T1, ATP-dependent translocase ABCB1; assay: Inhibition of p-glycoprotein in human LoVo/DX cells assessed nuclear accumulation of doxorubicin at 100 uM after 60 mins by fluorescence assay; assay type: cell-based; conditions: 1 h
How it was run: (§5)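 Cells seeded at 15 000/well and cultured 48 h. Fresh F12 medium with 50 μM doxorubicin (plus 100 μM modulator) added for 60 min at 37 °C. Cells washed, then imaged by fluorescence microscopy (40× objective, excitation 528−553 nm, emission 578−633 nm) under identical illumination.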

[31] = target: T1, ATP-dependent translocase ABCB1; assay: Inhibition of p-glycoprotein in human LoVo/DX cells assessed accumulation of rhodamine 123 at 75 to 100 uM after 60 mins by fluorescence assay; assay type: cell-based; conditions: 1 h
How it was run: (§6)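 Cells at 300 000/mL in serum- and phenol red-free medium, preincubated 15 min at room temperature with modulator (5−100 μM). Rhodamine 123 then added (final 2 μM) for 60 min at 37 °C. Washed cells read by flow cytometry (488 nm excitation, 530/30 nm), 5000 events. FIR = (LoVo/Dx treated/control)/(LoVo treated/control). Triplicate.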

[32] = system: LoVo; assay: Inhibition of rhodamine 123 accumulation in human LoVo cells at 75 to 100 uM after 60 mins by fluorescence assay; assay type: functional, cell-based; how it was run: as §6
[33] = system: LoVo; assay: Inhibition of doxorubicin intracellular accumulation in human LoVo cells at 100 uM after 60 mins by fluorescence assay; assay type: functional, cell-based; how it was run: as §5

Row | Compound | Activity [1] [%] | Activity [2] [%] | Activity [3] [%] | Activity [4] [%] | Activity [5] | Activity [6] | inhibition (INH) [7] | other results
1 | COc1ccc([C@@H]2CC(=O)c3c(O)cc(OC)cc3O2)cc1 | 17.74 | 9.67 | 17.82 | 14.1 | Active | Active | Not Active | –
2 | CC[C@@]1(O)C(=O)OCc2c1cc1n(c2=O)Cc2cc3ccccc3nc2-1 [CAMPTOTHECIN] | – | – | – | – | – | – | – | Ratio [8]: 3.83; Activity [9]: 17.96%; Activity [10]: 17.56%; Activity [11]: 23.81%; Activity [12]: 17.61%; Ratio [13]: 3.4
3 | O=C1c2c(O)cc(O)cc2O[C@H](c2ccc(O)cc2)[C@H]1O [DIHYDROKAEMPFEROL] | 6.83 | 9.38 | 10.02 | 10.96 | Active | Active | Not Active | –
4 | O=C1C[C@@H](c2ccc(O)cc2)Oc2cc(O)cc(O)c21 [NARINGENIN] | 5.65 | 6.98 | 8.16 | 15.44 | Active | Active | Not Active | –
5 | COc1cc(O)c2c(c1)O[C@H](c1ccc(O)cc1)CC2=O [SAKURANETIN] | 18.89 | 4.87 | 25.28 | 18.16 | Active | Active | Not Active | –
6 | COc1ccc(-c2cc(=O)c3c(OC)c(OC)c(OC)c(OC)c3o2)cc1 [TANGERETIN] | 21.75 | 23.05 | 23.75 | 15.19 | Active | Active | – | Ratio [14]: 2.71; Ratio [15]: 2.37; Ratio [16]: 2.08; Ratio [17]: 2.17; Ratio [18]: 2.06; Activity [19]: 17.45%; Activity [20]: 17.55%; Activity [21]: 13.35%; Activity [22]: 13.87%; Activity [23]: 29.61%; Activity [24]: 25.82%; Activity [25]: 12.83%; Activity [26]: 11.57%; Activity [27]: Active; Activity [28]: inactive; Ratio [29]: 1.04; inhibition (INH) [30]: Active; inhibition (INH) [31]: Active; inhibition [32]: inactive; inhibition [33]: inactive
